Data reported in ChEMBL document CHEMBL3392999 (J Med Chem, 2014).
The source made the active and inactive calls. The rule behind the calls is not given here.

Key:
[1] = Depolymerization of microtubule cytoskeleton in human A549 cells assessed as DNA forming a ball without microtubules at 10 uM after 24 hrs by hoechst 33342-based fluorescence microscopy; format: cell-based
Summary of the method: (§1)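 A549 cells were cultured overnight on 12 mm round coverslips, then incubated 24 h with ligand or DMSO vehicle. Cells were permeabilized with Triton X-100 and fixed with 3.7% formaldehyde. Microtubules were stained with DM1A anti-α-tubulin monoclonal antibody and DNA with Hoechst 33342, then examined by epifluorescence microscopy with a cooled CCD camera.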

[2] = Depolymerization of microtubule cytoskeleton in human A549 cells assessed as aberrant mitosis at 10 uM after 24 hrs by hoechst 33342-based fluorescence microscopy; format: cell-based; summary of the method: as §1
[3] = Resistance factor, ratio of IC50 for human A2780AD cells to IC50 for human A2780 cells; format: functional, A2780 ADR
Summary of the method: (§2)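 Ovarian carcinoma A2780 and its P-glycoprotein-overexpressing MDR subline A2780AD were cultured in RPMI 1640 with 10% FCS, glutamine, antibiotics and 0.25 units/mL bovine insulin. Cytotoxicity was measured by a modified MTT assay. IC50 is 50% growth inhibition, averaged over three measurements. The resistance factor is A2780AD IC50 divided by A2780 IC50.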

[4] = target: T1, Tubulin (Homo sapiens) (UniProt P68371+Q9H4B7+P0DPH7+P68366+Q13509+Q71U36+P04350+Q3ZCM7+P07437+P68363+Q9BQE3+Q6PEY2+Q13885+Q9BVA1+Q9BUF5); assay: Inhibition of purified tubulin (unknown origin) assessed as concentration of compound in pellet solution at 30 uM after 1 hr; format: protein-complex assay
Summary of the method: (§3)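 In one set, mixtures stood 1 h at 37 °C and were extracted with dichloromethane. In another, microtubules were allowed to assemble and were ultracentrifuged, and the supernatant and pellet were extracted separately. Ligand in each extract was quantified against a 30 µM tubulin-free reference.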

[5] = Depolymerization of microtubule cytoskeleton in human A549 cells assessed as DNA forming a ball without microtubules at 5 uM after 24 hrs by hoechst 33342-based fluorescence microscopy; format: cell-based; summary of the method: as §1
[6] = target: T1, Tubulin (Homo sapiens); assay: Inhibition of purified tubulin (unknown origin) assessed as concentration of compound in supernatant solution at 30 uM after 1 hr; format: protein-complex assay; summary of the method: as §3
[7] = Depolymerization of microtubule cytoskeleton in human A549 cells at 1 uM after 24 hrs by hoechst 33342-based fluorescence microscopy; format: cell-based; summary of the method: as §1
[8] = tested on: HT-29; assay: Cytotoxicity against human HT-29 cells after 3 days by MTT assay; format: functional, cell-based; settings: HT-29, 72 h
Summary of the method: (§4)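 HT-29, MCF-7 and HEK293 cells were grown in DMEM (1 g/L glucose, 2 mM glutamine, antibiotics, amphotericin, 10% FBS). Serial dilutions of compound in DMSO were added to 5 x 10^3 cells/well for 3 days at 37 °C, 5% CO2. MTT was then added for 4 h, formazan was dissolved in 0.04 N HCl/2-propanol and read at 550 nm, in triplicate. IC50 is the 50% growth inhibition. The ratios are HEK293 IC50 over HT-29 or MCF-7 IC50.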

[9] = tested on: MCF7; assay: Cytotoxicity against human MCF7 cells after 3 days by MTT assay; format: functional, cell-based; settings: MCF7, 72 h; summary of the method: as §4
[10] = Depolymerization of microtubule cytoskeleton in human A549 cells assessed as aberrant mitosis at 5 uM after 24 hrs by hoechst 33342-based fluorescence microscopy; format: cell-based; summary of the method: as §1
[11] = tested on: HEK293; assay: Cytotoxicity against human HEK293 cells after 3 days by MTT assay; format: cell-based; settings: HEK293, 72 h; summary of the method: as §4
[12] = tested on: A549; assay: Cell cycle arrest at G2/M phase in human A549 cells at 5 to 10 uM after 20 hrs; format: functional
Summary of the method: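 A549 cells (RPMI 1640, 10% FCS, glutamine, antibiotics) were exposed to ligand or DMSO vehicle for 20 h. They were then fixed, RNase-treated and stained with propidium iodide. DNA content was measured by flow cytometry, and G2/M accumulation was read at the lowest concentration giving maximal arrest.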

[13] = Selectivity ratio of IC50 for human HEK293 cells to IC50 for human MCF7 cells; format: ADME, cell-based; settings: HEK293 cells versus MCF7 cells, read-out: Ratio IC50; summary of the method: as §4
[14] = Selectivity ratio of IC50 for human HEK293 cells to IC50 for human HT29 cells; format: ADME, cell-based; settings: HEK293 cells versus HT29 cells, read-out: Ratio IC50; summary of the method: as §4
[15] = target: T1, Tubulin (Homo sapiens); assay: Inhibition of purified tubulin (unknown origin) assessed as concentration of compound in dichloromethane solvent at 30 uM after 1 hr; format: protein-complex assay; summary of the method: as §3
[16] = target: T1, Tubulin (Homo sapiens); assay: Inhibition of purified tubulin (unknown origin) assessed as critical concentration of tubulin required to produce assembly at 25 uM after 30 mins by spectrophotometry; format: protein-complex assay
Summary of the method: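 Calf-brain tubulin (20 µM) was incubated 30 min at 37 °C in glycerol assembly buffer (3.4 M glycerol, 10 mM sodium phosphate, 1 mM EGTA, 1 mM GTP, pH 6.5) with ligand at varying concentrations or DMSO vehicle. The critical concentration for assembly was then calculated from the processed samples. Values are averages of replicate measurements.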

[17] = tested on: A2780; assay: Cytotoxicity against human A2780 cells after 24 hrs by MTT assay; format: functional, cell-based; settings: A2780, 24 h
[18] = Cytotoxicity against human A2780AD cells after 24 hrs by MTT assay; format: functional, cell-based; settings: A2780 ADR; summary of the method: as §2
[19] = Depolymerization of microtubule cytoskeleton in human A549 cells at 5 uM after 24 hrs by hoechst 33342-based fluorescence microscopy; format: cell-based; summary of the method: as §1
[20] = tested on: A549; assay: Cell cycle arrest at G2/M phase in human A549 cells at 50 nM after 20 hrs; format: functional, cell-based
Summary of the method: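 A549 human lung carcinoma cells in RPMI 1640 with 10% FCS, glutamine and antibiotics, exposed for 20 h to compound or DMSO vehicle. Cells were fixed, RNase-treated and stained with propidium iodide. DNA content was measured by flow cytometry to give G2/M fraction.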

[21] = Depolymerization of microtubule cytoskeleton in human A549 cells assessed as aberrant mitosis at 50 nM after 24 hrs by hoechst 33342-based fluorescence microscopy; format: cell-based
Summary of the method: (§5)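 A549 cells grown overnight on 12 mm round coverslips, then 24 h with compound or DMSO vehicle. Cells permeabilized with Triton X100 and fixed in 3.7% formaldehyde. Microtubules stained with DM1A α-tubulin monoclonal antibody, DNA with Hoechst 33342. Examined by epifluorescence microscopy with cooled CCD imaging; mitotic spindles inspected.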

[22] = Depolymerization of microtubule cytoskeleton in human A549 cells assessed as DNA forming a ball without microtubules at 50 nM after 24 hrs by hoechst 33342-based fluorescence microscopy; format: cell-based; summary of the method: as §5
[23] = Depolymerization of microtubule cytoskeleton in human A549 cells at 50 nM after 24 hrs by hoechst 33342-based fluorescence microscopy; format: cell-based; summary of the method: as §5

COc1cc2c(c(OC)c1OC)-c1ccc(OC)c(=O)cc1[C@@H](NC(=O)CCCC(=O)OCCCCC[C@@H]1CC=CC(=O)O1)CC2
Activity [1]: Active | Activity [2]: Active | Ratio IC50 [3]: 118 | Activity [4]: 5.7 µM | Activity [5]: Active | Activity [6]: 18.1 µM | Activity [7]: Active | IC50 [8]: 21000 nM | IC50 [9]: 700 nM | Activity [10]: Active | IC50 [11]: 6000 nM | Activity [12]: >80% | selectivity ratio [13]: 8.7 | selectivity ratio [14]: 0.3 | Activity [15]: 21.7 µM | Activity [16]: 6.6 µM | IC50 [17]: 500 nM | IC50 [18]: 59000 nM

COc1cc2c(c(OC)c1OC)-c1ccc(OC)c(=O)cc1[C@@H](NC(=O)CCCCCCC(=O)OCCCCC[C@@H]1CC=CC(=O)O1)CC2
IC50 [8]: 20000 nM | IC50 [9]: 290 nM | IC50 [11]: 33000 nM | selectivity ratio [13]: > 100 | selectivity ratio [14]: 1.6

COc1cc2c(c(OC)c1OC)-c1ccc(OC)c(=O)cc1[C@@H](NC(=O)CCCCCCCCCCC(=O)OCCCCC[C@H]1CC=CC(=O)O1)CC2
IC50 [8]: 40000 nM | IC50 [9]: 300 nM | IC50 [11]: 24000 nM | selectivity ratio [13]: 80 | selectivity ratio [14]: 0.6

COc1cc2c(c(OC)c1OC)-c1ccc(OC)c(=O)cc1[C@@H](NC(=O)CCCCCCCCCCCCCCC(=O)OCCCCC[C@H]1CC=CC(=O)O1)CC2
IC50 [8]: 30000 nM | IC50 [9]: 500 nM | IC50 [11]: 500 nM | selectivity ratio [13]: 1 | selectivity ratio [14]: < 0.1

COc1cc2c(c(OC)c1OC)-c1ccc(OC)c(=O)cc1[C@@H](NC(=O)CCCC(=O)OCCCCC[C@H]1CC=CC(=O)O1)CC2
IC50 [8]: 65000 nM | IC50 [9]: 19000 nM | IC50 [11]: 400 nM | selectivity ratio [13]: < 0.1 | selectivity ratio [14]: < 0.1

CC(=O)O[C@@]12CO[C@@H]1C[C@H](O)[C@@]1(C)C(=O)[C@H](O)C3=C(C)[C@@H](OC(=O)[C@H](O)[C@@H](NC(=O)OC(C)(C)C)c4ccccc4)C[C@@](O)([C@@H](OC(=O)c4ccccc4)[C@H]21)C3(C)C
Activity [16]: 0.9 µM

COc1cc2c(c(OC)c1OC)-c1ccc(OC)c(=O)cc1[C@@H](NC(=O)CCCCCCCCCCCCCCC(=O)OCCCCC[C@@H]1CC=CC(=O)O1)CC2
IC50 [8]: 8000 nM | IC50 [9]: 600 nM | IC50 [11]: 440 nM | selectivity ratio [13]: 0.7 | selectivity ratio [14]: < 0.1

COc1cc2c(c(OC)c1OC)-c1ccc(OC)c(=O)cc1[C@@H](NC(=O)CCCCCCC(=O)OCCCCC[C@H]1CC=CC(=O)O1)CC2
IC50 [8]: 40000 nM | IC50 [9]: 12000 nM | IC50 [11]: 700 nM | selectivity ratio [13]: < 0.1 | selectivity ratio [14]: < 0.1

COc1cc2c(c(OC)c1OC)-c1ccc(OC)c(=O)cc1[C@@H](NC(=O)CCCCCCCCCCC(=O)OCCCCC[C@@H]1CC=CC(=O)O1)CC2
Activity [1]: Active | Activity [2]: Active | Activity [19]: Active | Ratio IC50 [3]: 110 | Activity [4]: 5.7 µM | Activity [5]: Active | Activity [6]: 2 µM | IC50 [8]: 18000 nM | IC50 [9]: 330 nM | Activity [10]: Active | IC50 [11]: 1400 nM | Activity [12]: >80% | selectivity ratio [13]: 4.2 | selectivity ratio [14]: < 0.1 | Activity [15]: 6.9 µM | Activity [16]: 6.3 µM | IC50 [17]: 240 nM | IC50 [18]: 26500 nM

COc1cc2c(c(OC)c1OC)-c1ccc(OC)c(=O)cc1[C@@H](NC(C)=O)CC2 [COLCHICINE]
Activity [20]: Active | IC50 [8]: 50 nM | Activity [21]: Active | IC50 [11]: 5 nM | Activity [22]: Active | IC50 [18]: 306 nM | Activity [23]: Active

C/C=C/C[C@H](C)[C@@H](OC)[C@@H](C)[C@H](O)C[C@H]1OC(=O)C=C[C@H]1CC [PIRONETIN]
Ratio IC50 [3]: 3 | selectivity ratio [13]: 2.8 | selectivity ratio [14]: 2.6 | Activity [16]: > 15 µM | IC50 [17]: 8 nM | IC50 [18]: 25 nM
